Some of the results follow. A number with no mark means an inactive call. Activity calls are given as the source filed them.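 The calls were made as follows, unless noted: active = mean inhibition above a cutoff equal to the average over all tested compounds plus one standard deviation (cut at about 70% in these data); inactive = the rest.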
Key:
[1] = system: DAF-12 nuclear receptor (Heterodera glycines), GAL4-LBD fusion; test: H. glycines DAF-12 receptor agonists, confirmation, cell-based, luminescence, HEK293, GAL4-LBD fusion (AID 743050;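 active = mean activation over triplicate wells above the hit cutoff derived from the earlier primary screen, cut at about 11% in these data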;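 also: 0% = DMSO low control and 100% = 2 mM sodium butyrate high control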); details: HEK293 GAL4-hgDAF12 luciferase reporter, agonist mode; at 6.8 µM; hits give high values; percent of butyrate response
[2] = target: Oxysterols receptor LXR-beta (Homo sapiens) (UniProt P55055); test: LXR agonists, Gal4 luciferase reporter, confirmation, counter-screen for hgDAF-12 agonist project, cell-based, luminescence, HEK293, H. glycines campaign (AID 743051;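 active = mean activation of the triplicate above a set limit carried over from the primary screen, none filed active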); details: 24 h, at 6.8 µM, hits give high values
In short: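 System: Gal4-LXR luciferase reporter HEK293 cells / Compound: single nominal test compound dose of 6.8 µM / Times: 24 h exposure, 37 °C / Technique: One-Glo luminescence after 15 min / Read-out basis: % activation versus DMSO and positive controls / Benchmarks: DMSO low control, 0.68% final / Replication: n 3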

[3] = target: Photoreceptor-specific nuclear receptor (Homo sapiens) (UniProt Q9Y5X4); test: NR2E3 agonist confirmation in cells, cell-based, luminescence, CHO-S two-hybrid (AID 624378;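 active = average inhibition above a cutoff equal to the mean inhibition of all tested compounds plus one SD, cut at about 70% in these data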;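 also: 0% = DMSO in NR2E3 cells and 100% = DMSO in cells lacking NR2E3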); details: CHO-S mammalian two-hybrid NR2E3-NCOR, luciferase luminescence; at 3.98 µM; hits give high values
[4] = GAL4-VP16 reporter modulators, confirmation, counter-screen for NR2E3 agonist project, cell-based, luminescence, CHO-S, high throughput (AID 624379); details: CHO-S GAL4-VP16 luciferase reporter, at 3.98 µM, hits give high values;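 also: luciferase from a UAS reporter driven by GAL4-VP16 transactivation; 0% = DMSO with VP16-transfected cells and 100% = DMSO with cells lacking VP16; higher means less reporter light so more repression of VP16 activity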

Photoreceptor-specific nuclear receptor (Homo sapiens), sequence (Q9Y5X4 whole entry, looked up, the tested form may be a part): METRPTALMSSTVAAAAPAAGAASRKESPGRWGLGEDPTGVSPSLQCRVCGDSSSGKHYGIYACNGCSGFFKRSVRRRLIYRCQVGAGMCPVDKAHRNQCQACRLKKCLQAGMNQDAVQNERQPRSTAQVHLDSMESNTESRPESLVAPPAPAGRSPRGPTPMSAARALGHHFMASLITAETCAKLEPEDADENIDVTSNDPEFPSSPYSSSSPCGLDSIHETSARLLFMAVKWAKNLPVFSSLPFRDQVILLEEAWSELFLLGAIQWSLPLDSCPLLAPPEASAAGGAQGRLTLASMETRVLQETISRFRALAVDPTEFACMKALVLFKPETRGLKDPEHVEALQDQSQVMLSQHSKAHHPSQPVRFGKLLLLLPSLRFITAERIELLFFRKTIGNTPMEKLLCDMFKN
Oxysterols receptor LXR-beta (Homo sapiens), sequence (P55055 whole entry, looked up, the tested form may be a part): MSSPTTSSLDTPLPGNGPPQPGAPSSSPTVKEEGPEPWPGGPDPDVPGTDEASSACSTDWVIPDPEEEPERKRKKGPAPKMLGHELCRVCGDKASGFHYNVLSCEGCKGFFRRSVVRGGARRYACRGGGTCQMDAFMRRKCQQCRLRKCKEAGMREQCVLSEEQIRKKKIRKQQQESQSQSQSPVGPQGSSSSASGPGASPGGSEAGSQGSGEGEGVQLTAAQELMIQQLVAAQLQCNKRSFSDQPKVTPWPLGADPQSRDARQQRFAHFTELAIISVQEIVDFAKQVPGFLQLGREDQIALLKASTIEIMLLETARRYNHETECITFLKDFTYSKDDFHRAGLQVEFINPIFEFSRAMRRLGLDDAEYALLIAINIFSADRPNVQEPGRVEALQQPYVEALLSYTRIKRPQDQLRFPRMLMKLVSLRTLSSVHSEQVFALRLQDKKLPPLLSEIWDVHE

With `CNc1cncc(-c2ccc(NS(C)(=O)=O)cc2)n1` the activation [1] was 8.61% and the activation [2] was 0.06%.
`CCCNc1ncnc2sc(C)c(C)c12` showed an inhibition [3] of 27.8% and an inhibition [4] of 29.6%.
`Cc1cc2nc(-c3ccc(Cl)cc3)c(Cc3cccc(F)c3)n2c(C)c1Br` gave an inhibition [3] of 36.1% and an inhibition [4] of -25.9%.
For `CCOC(=O)N1CCN(C(=O)c2ccc(S(=O)(=O)Nc3cccc(C(F)(F)F)c3)cc2)CC1`, the inhibition [3] was 65.8% and the inhibition [4] was 47.3%.
In the case of `S=C(NCC1CCCO1)N1CCN(c2ccc(Cl)c(Cl)c2)CC1` (centres undefined), the inhibition [3] was 89.2% (active) and the inhibition [4] was 73.3% (active).
With `CCCC1CCC(=NNC(=S)NCCc2ccccc2)CC1` (centres undefined) the inhibition [3] was 3.69% and the inhibition [4] was -1.56%.
`Cc1ccc(NS(=O)(=O)c2ccc(-c3coc(C)n3)cc2)c(C)c1` gave an inhibition [3] of 57.5% and an inhibition [4] of 46.7%.
Compound `Cc1nc(-c2ccc(F)cc2)c(CC(=O)Nc2cc(S(=O)(=O)N3CCCCC3)ccc2C)s1` has an inhibition [3] of 56.8% and an inhibition [4] of -7.22%.
For `O=C(Nc1nnc(-c2ccccc2)o1)c1cc(-c2cccs2)nc2ccccc12`, the inhibition [3] was 98.3% (active) and the inhibition [4] was 12.6%.
For `O=C(c1ccc(N2CCCC2=O)cc1)N1CCN(c2ccc(C(F)(F)F)cc2[N+](=O)[O-])CC1`, the inhibition [3] was 93.2% (active) and the inhibition [4] was 74.9% (active).
For `CNC(=O)c1sc(Nc2ccc(OCc3ccccc3)cc2)nc1C`, the inhibition [3] was 37.7% and the inhibition [4] was 30%.
In the case of `COc1ccc(CNS(=O)(=O)c2ccc(NC(=O)N3CCCCC3)cc2)cc1`, the inhibition [3] was 55.3% and the inhibition [4] was 52.4%.

Source: PubChem BioAssay
